Reference: ChEMBL document CHEMBL1146537, “Diterpenoids from Tetraclinis articulata that inhibit various human leukocyte functions” (J Nat Prod, 2003)

Legend:
Neutrophil [1] = assay: Inhibition of cytochalasin B and fMLP-stimulated human neutrophil degranulation assessed as inhibition of elastase release at 10 uM preincubated for 5 mins measured after 20 mins; type: functional
Outline: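 Neutrophils (2.5×10^6/mL) preincubated 5 min with compound or vehicle, then cytochalasin B (10 μM) + fMLP (10 nM), 10 min, 37 °C. Supernatant after 1200g spin at 4 °C, 10 min, reacted with Boc-L-alanine p-nitrophenyl ester (200 μM) 20 min, 37 °C; p-nitrophenol read at 414 nm. Direct enzyme inhibition checked by 5 min compound preincubation with stimulated supernatant before substrate.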

Neutrophil [2] = assay: Inhibition of cytochalasin B and fMLP-stimulated human neutrophil degranulation assessed as inhibition of myeloperoxidase release at 10 uM preincubated for 5 mins; type: functional
Outline: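 Neutrophils (2.5×10^6 cells/mL) preincubated 5 min at 37 °C with compound in ethanol (ethanol alone for controls). Then stimulated 10 min at 37 °C with cytochalasin B (10 μM) plus fMLP (10 nM).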

Neutrophil [3] = assay: Inhibition of TPA-induced chemiluminescence response in human neutrophils at 10 uM after 7 mins; type: functional
Outline: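 Neutrophils (2.5×10^6/mL) with luminol (40 μM), stimulated by TPA (1 μM); light output counted after 7 min, chosen as time of maximal production.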

[4] = Cytotoxicity against human neutrophils up to 10 uM by MTT assay; type: cell-based; details: neutrophil

SMILES: C=C[C@@]1(C)CC[C@H]2[C@](O)(CC[C@@H]3[C@]2(C)CCC[C@@]3(C)C=O)C1
- inhibition at 10 µM (Neutrophil [1]): 17.8%
- inhibition at 10 µM (Neutrophil [2]): 47.8%
- inhibition at 10 µM (Neutrophil [3]): 30.5%
- Activity [4]: Non-toxic

SMILES: C=C[C@@]1(C)CC[C@H]2[C@](O)(CC[C@H]3[C@](C)(COC(C)=O)CCC[C@@]32C)C1
- inhibition at 10 µM (Neutrophil [1]): 33.5%
- inhibition at 10 µM (Neutrophil [2]): 55.4%
- inhibition at 10 µM (Neutrophil [3]): 6.5%
- Activity [4]: Non-toxic

SMILES: C=C[C@@]1(C)CC[C@H]2[C@](O)(CC[C@H]3[C@](C)(CO)CCC[C@@]32C)C1
- inhibition at 10 µM (Neutrophil [1]): 24.1%
- inhibition at 10 µM (Neutrophil [2]): 46.7%
- inhibition at 10 µM (Neutrophil [3]): 1.8%
- Activity [4]: Non-toxic
